Laboratory results taken from ChEMBL document CHEMBL1146374, “Clubbed triazoles: a novel approach to antitubercular drugs” (Eur J Med Chem, 2007).

Tests used:
[1] = Cytotoxicity against Vero-C1008 cells at 6.25 to 50 ug/ml; type: cell-based; details: chlorocebus sabaeus
Procedure, shortened: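 Vero-C-1008 cells were exposed to compounds at several concentrations across 6.25–50 µg/ml. Cytotoxicity was read out by neutral red uptake.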

Pseudomonas aeruginosa = test: Antibacterial activity against Pseudomonas aeruginosa at 50 to 100 uM after 24 hrs by well diffusion method; type: functional
Procedure, shortened: (§1)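 Agar well diffusion: nutrient agar plates with 10 mm wells cut by sterile cork borer; 24-h subcultured bacteria swabbed onto the plates from nutrient broth. Compounds were dissolved in chloroform and added to wells at […]. Gentamycin served as the standard antibiotic.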

Staphylococcus aureus = test: Antibacterial activity against Staphylococcus aureus at 50 to 100 uM after 24 hrs by well diffusion method; type: functional; procedure, shortened: as §1
Escherichia coli = test: Antibacterial activity against Escherichia coli at 50 to 100 uM after 24 hrs by well diffusion method; type: functional; procedure, shortened: as §1
[2] = test system: Mycobacterium tuberculosis; test: Antituberculosis activity against Mycobacterium tuberculosis H37Rv by Microplate Alamar Blue Assay; type: functional
Procedure, shortened: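 MIC against M. tuberculosis H37Rv (ATCC 27294) in BACTEC 12B medium by broth microdilution (MABA). Primary actives were retested at lower concentrations. MIC is the lowest concentration giving a […] fluorescence reduction versus controls. Fluorescent compounds were run in the BACTEC 460 radiometric system. Rifampin was the reference.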

Salmonella typhi = test: Antibacterial activity against Salmonella typhi at 50 to 100 uM after 24 hrs by well diffusion method; type: functional, Salmonella enterica subsp. enterica serovar Typhi
Procedure, shortened: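 Agar well diffusion on nutrient agar plates; wells cut with a 10 mm sterile cork borer. Plates swabbed with 24-h subcultured bacteria from nutrient broth. Compounds dissolved in chloroform and added to wells at a range of concentrations. Gentamycin was the standard.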

Compound | Activity [1] | zone of inhibition (Pseudomonas aeruginosa) | zone of inhibition (Staphylococcus aureus) | zone of inhibition (Escherichia coli) | MIC [2] | Inhibition (Salmonella typhi) | inhibition (Pseudomonas aeruginosa) | inhibition (Staphylococcus aureus) | inhibition (Escherichia coli) | inhibition (Salmonella typhi; Salmonella enterica subsp. enterica serovar Typhi)
COC(=O)CSc1nnc(Cc2csc(NC(=O)c3ccccc3)n2)n1NC(=O)c1ccccc1 | Non-toxic | 22 mm | 22 mm | 20 mm | < 6.25 µg/mL | 20% |  |  |  | 
O=C(CSc1nnc(Cc2csc(NC(=O)CCl)n2)n1NC(=O)c1ccccc1)NNC(=O)c1ccccc1 | Non-toxic |  |  |  | < 6.25 µg/mL |  |  |  |  | 
CC(=O)Nc1nc(Cc2nnc(SCSc3nnc(Cc4csc(NC(C)=O)n4)n3NC(=O)c3ccccc3)n2NC(=O)c2ccccc2)cs1 | Non-toxic | 16 mm | 16 mm | 12 mm | < 6.25 µg/mL | 12% |  |  |  | 
O=C(CCl)NNC(=O)CSc1nnc(Cc2csc(NC(=O)CCl)n2)n1NC(=O)c1ccccc1 | Non-toxic |  |  |  | < 6.25 µg/mL |  |  |  |  | 
N#CCSc1nnc(Cc2csc(NCCC(=O)O)n2)n1NC(=O)c1ccccc1 | Non-toxic | 24 mm | 26 mm | 20 mm | < 6.25 µg/mL | 20% |  |  |  | 
O=C(CCl)Nc1nc(Cc2nnc(S)n2NC(=O)c2ccccc2)cs1 | Non-toxic | 20 mm | 20 mm | 18 mm | < 6.25 µg/mL | 14% |  |  |  | 
COC(=O)CSc1nnc(Cc2csc(NC(=O)CCl)n2)n1NC(=O)c1ccccc1 | Non-toxic | 22 mm | 24 mm | 20 mm | < 6.25 µg/mL | 18% |  |  |  | 
Nn1c(S)nnc1CSc1nnc(Cc2csc(NCCC(=O)O)n2)n1NC(=O)c1ccccc1 | Non-toxic | 11 mm | 14 mm | 18 mm | < 6.25 µg/mL | 12% |  |  |  | 
CC(=O)NNC(=O)CSc1nnc(Cc2csc(NC(C)=O)n2)n1NC(=O)c1ccccc1 | Non-toxic | 18 mm | 21 mm | 10 mm | < 6.25 µg/mL | 18% |  |  |  | 
Nn1c(S)nnc1CSc1nnc(Cc2csc(NC(=O)CCl)n2)n1NC(=O)c1ccccc1 | Non-toxic | 10 mm | 12 mm | 10 mm | < 6.25 µg/mL | 14% |  |  |  | 
N#CCSc1nnc(Cc2csc(NC(=O)CCl)n2)n1NC(=O)c1ccccc1 | Non-toxic | 16 mm | 20 mm | 10 mm | < 6.25 µg/mL | 10% |  |  |  | 
CC(=O)NNC(=O)CSc1nnc(Cc2csc(NC(=O)c3ccccc3)n2)n1NC(=O)c1ccccc1 | Non-toxic |  |  |  | < 6.25 µg/mL |  |  |  |  | 
Nn1c(S)nnc1Cc1csc(NCCC(=O)O)n1 | Non-toxic | 22 mm | 25 mm | 20 mm | < 6.25 µg/mL | 16% |  |  |  | 
CC(=O)NNC(=O)CSc1nnc(Cc2csc(NC(=O)CCl)n2)n1NC(=O)c1ccccc1 | Non-toxic | 10 mm | 24 mm | 14 mm | < 6.25 µg/mL | 14% |  |  |  | 
O=C(O)CCNc1nc(Cc2nnc(SCSc3nnc(Cc4csc(NCCC(=O)O)n4)n3NC(=O)c3ccccc3)n2NC(=O)c2ccccc2)cs1 | Non-toxic | 16 mm | 18 mm | 10 mm | < 6.25 µg/mL | 12% |  |  |  | 
COC(=O)CSc1nnc(Cc2csc(NC(C)=O)n2)n1NC(=O)c1ccccc1 | Non-toxic | 11 mm | 22 mm | 24 mm | < 6.25 µg/mL | 24% |  |  |  | 

Compound | Activity [1] | zone of inhibition (Pseudomonas aeruginosa) | zone of inhibition (Staphylococcus aureus) | zone of inhibition (Escherichia coli) | MIC [2] | Inhibition (Salmonella typhi) | inhibition (Pseudomonas aeruginosa) | inhibition (Staphylococcus aureus) | inhibition (Escherichia coli) | inhibition (Salmonella typhi; Salmonella enterica subsp. enterica serovar Typhi)
CC(=O)Nc1nc(Cc2nnc(SCC(=O)NNC(=O)CCl)n2NC(=O)c2ccccc2)cs1 | Non-toxic |  |  |  | < 6.25 µg/mL |  |  |  |  | 
Nn1c(S)nnc1CSc1nnc(Cc2csc(NC(=O)c3ccccc3)n2)n1NC(=O)c1ccccc1 | Non-toxic | 18 mm | 12 mm | 18 mm | < 6.25 µg/mL | 14% |  |  |  | 
CC(=O)Nc1nc(Cc2nnc(SCC(=O)NNC(=O)c3ccccc3)n2NC(=O)c2ccccc2)cs1 | Non-toxic |  |  |  | < 6.25 µg/mL |  |  |  |  | 
O=C(O)CCNc1nc(Cc2nnc(SCC(=O)NNC(=O)c3ccccc3)n2NC(=O)c2ccccc2)cs1 | Non-toxic |  |  |  | < 6.25 µg/mL |  |  |  |  | 
Nn1c(S)nnc1Cc1csc(NC(=O)c2ccccc2)n1 | Non-toxic | 20 mm | 22 mm | 18 mm | < 6.25 µg/mL | 14% |  |  |  | 
GENTAMICIN |  |  |  |  |  |  | 35% | 34% | 31% | 30%
O=C(O)CCNc1nc(Cc2nnc(S)n2NC(=O)c2ccccc2)cs1 | Non-toxic | 17 mm | 11 mm | 15 mm | < 6.25 µg/mL | 22% |  |  |  | 
O=C(CSc1nnc(Cc2csc(NC(=O)c3ccccc3)n2)n1NC(=O)c1ccccc1)NNC(=O)c1ccccc1 | Non-toxic |  |  |  | < 6.25 µg/mL |  |  |  |  | 
Nn1c(S)nnc1Cc1csc(NC(=O)CCl)n1 | Non-toxic | 17 mm | 18 mm | 14 mm | < 6.25 µg/mL | 12% |  |  |  | 
O=C(Nc1nc(Cc2nnc(SCSc3nnc(Cc4csc(NC(=O)c5ccccc5)n4)n3NC(=O)c3ccccc3)n2NC(=O)c2ccccc2)cs1)c1ccccc1 | Non-toxic | 24 mm | 11 mm | 16 mm | < 6.25 µg/mL | 12% |  |  |  | 
O=C(CCl)NNC(=O)CSc1nnc(Cc2csc(NC(=O)c3ccccc3)n2)n1NC(=O)c1ccccc1 | Non-toxic |  |  |  | < 6.25 µg/mL |  |  |  |  | 
O=C(Nc1nc(Cc2nnc(S)n2NC(=O)c2ccccc2)cs1)c1ccccc1 | Non-toxic | 10 mm | 16 mm | 10 mm | < 6.25 µg/mL | 18% |  |  |  | 
CC(=O)Nc1nc(Cc2nnc(S)n2NC(=O)c2ccccc2)cs1 | Non-toxic | 16 mm | 16 mm | 20 mm | < 6.25 µg/mL | 16% |  |  |  | 
O=C(O)CCNc1nc(Cc2nnc(SCC(=O)NNC(=O)CCl)n2NC(=O)c2ccccc2)cs1 | Non-toxic |  |  |  | < 6.25 µg/mL |  |  |  |  | 
COC(=O)CSc1nnc(Cc2csc(NCCC(=O)O)n2)n1NC(=O)c1ccccc1 | Non-toxic | 18 mm | 16 mm | 12 mm | < 6.25 µg/mL | 12% |  |  |  | 
CC(=O)NNC(=O)CSc1nnc(Cc2csc(NCCC(=O)O)n2)n1NC(=O)c1ccccc1 | Non-toxic |  |  |  | < 6.25 µg/mL |  |  |  |  | 
